Laboratory results as given in ChEMBL document CHEMBL1159380, “Marine natural products as novel antioxidant prototypes” (J Nat Prod, 2003).
Activity calls are given as the source filed them. The calls are words filed in the database; no cut-off is given here.

Legend:
HL-60 = assay: Antioxidant activity against TPA-induced ROS production in human HL60 cells by 2',7'-dichlorodihydrofluorescein diacetate cellular-based assay; format: functional, cell-based
Procedure, shortened: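 HL-60 cells (1 × 10^6 cells/mL) in RPMI 1640 with 10% FBS and antibiotics, 37 °C, 5% CO2. Cells were pretreated 30 min with a range of test concentrations, then stimulated 30 min with 100 ng/mL TPA, then given DCFH-DA (5 μg/mL) for 15 min. DCF fluorescence was read at 530 nm, and percent inhibition was calculated against TPA-treated controls without test material.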

[1] = system: Radical scavenging activity; assay: Antioxidant activity assessed as DPPH free radical scavenging activity by TLC […] assay; format: functional
Procedure, shortened: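 Compounds were dissolved in DMSO at 2.0 mg/mL and 4.0 μg of each was spotted onto scored silica gel GF TLC plates. Residual DMSO was removed under vacuum. Plates were sprayed with 0.2% (w/v) DPPH in MeOH and radical scavenging was judged visually 30 min after spraying.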

Molecule | IC50 (HL-60; Homo sapiens, HL-60) [µM] | Activity [1] | Activity (HL-60) | IC50 (HL-60; hl-60) [µM]
CC(C)=CCC/C(C)=C/Cc1cc(O)c(Br)cc1O [CYMOPOL] | 4 | Active |  | 
O=C1C(C2=C3c4ccccc4NC3/C(=C\c3ccc(O)cc3)C2=O)=C2C(=Nc3ccccc32)/C1=C\c1ccc(O)cc1 (stereo not given) [SCYTONEMIN] | > 23 |  |  | 
COc1cc2ccnc3c2c(c1O)N(C)C=C3 [ISOAAPTAMINE] | > 55 | Active |  | 
COc1c(OC)c(O)c2c(=O)c(C)c(/C=C/c3cc(O)cc(O)c3)oc2c1OC [HORMOTHAMNIONE] | > 31 |  |  | 
COc1cc2ccnc3c2c(c1OC)NC=C3 [AAPTAMINE] | > 55 | Active |  | 
Cc1ccc([C@@H](C)CCCC(C)(C)O)c(O)c1 |  |  | inactive | 
VITAMIN E [listing 1 of 2 here] |  |  |  | 255
CC1(C)CCC[C@]2(C)[C@H]3C=C4C=C(O)C(=O)C=C4O[C@@]3(C)CC[C@@H]12 [PUUPEHENONE] | 27 | Active |  | 
OCc1cc(Br)c(O)c(O)c1Cc1ccc(O)c(Br)c1 [AVRAINVILLEOL] | 6.1 | Active |  | 
O=C1O[C@H]([C@@H](O)CO)C(O)=C1O [ASCORBIC ACID] | 9.7 | Active |  | 
CC(=O)OC/C=C(\OC(C)=O)C(C)=O | 49 | inactive |  | 
COc1c(OC)c(O)c2c(=O)c(C)c(/C=C/c3cc(OC(C)=O)cc(OC(C)=O)c3)oc2c1OC [HORMOTHAMNIONE DIACETATE] | 18.3 | inactive |  | 
C/C(=C\Cc1cc(O)c(Br)cc1O)CCCC(C)(C)O | > 14.6 | Active |  | 
CC(C)=CCC[C@H](C)c1ccc(C)cc1O | 209 |  |  | 
VITAMIN E [listing 2 of 2 here] |  | Active |  | 
CCC(C)CC(C(=O)N/C=C\c1c[nH]c2ccccc12)N(C)Cc1ccc(O)cc1 (stereo not given) [ARAGILAMIDE] | 11 |  |  | 
